# According to ChEMBL document CHEMBL2177069, “Novel peptidomimetic compounds containing redox active chalcogens and quinones as potential anticancer agents” (Eur J Med Chem, 2012):
# How the values were obtained:
# Saccharomyces cerevisiae [1] = assay: Growth inhibition of COX17-deficient Saccharomyces cerevisiae YLL009C mutant at 20 ug/disc after 24 to 48 hrs by agar diffusion assay; type: functional; details: read-out: DIZ
# How it was run: (§1)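 S. cerevisiae deletion mutants or wild type grown on YPD, seeded into liquid agar medium at an optical density of 0.1. 6 mm paper discs soaked with methanolic compound solution were placed on the plates and incubated at 30 °C. Growth was checked after 1 and 2 days, and the inhibition zone diameter was recorded in mm.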
# Saccharomyces cerevisiae [2] = assay: Growth inhibition of GSH2-deficient Saccharomyces cerevisiae YOL049W mutant at 20 ug/disc after 24 to 48 hrs by agar diffusion assay; type: functional; details: read-out: DIZ; how it was run: as §1
# Saccharomyces cerevisiae [3] = assay: Growth inhibition of GTT2-deficient Saccharomyces cerevisiae YLL060C mutant at 20 ug/disc after 24 to 48 hrs by agar diffusion assay; type: functional; details: read-out: DIZ; how it was run: as §1
# Saccharomyces cerevisiae [4] = assay: Growth inhibition of PST2-deficient Saccharomyces cerevisiae YDR032C mutant at 20 ug/disc 24 to 48 hrs by agar diffusion assay; type: functional; details: read-out: DIZ; how it was run: as §1
# Saccharomyces cerevisiae [5] = assay: Growth inhibition of SOD2-deficient Saccharomyces cerevisiae YHR008C mutant at 20 ug/disc 24 to 48 hrs by agar diffusion assay; type: functional; details: read-out: DIZ; how it was run: as §1
# Saccharomyces cerevisiae [6] = assay: Growth inhibition of SOD1-deficient Saccharomyces cerevisiae YJR104C mutant at 20 ug/disc after 24 to 48 hrs by agar diffusion assay; type: functional; details: read-out: DIZ; how it was run: as §1
# A498 = assay: Cytotoxicity against human A498 cells after 24 hrs by MTT assay; type: functional, cell-based; details: A498, 24 h
# How it was run: (§2)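 MTT assay. Cells were seeded at 50,000 cells/mL in medium with 10% fetal calf serum and grown for two days at 37 °C, 10% CO2. Serial dilutions of compound were then added for 24 h. MTT was added (final 0.5 mg/mL) for 2 h, and the formazan was pelleted, washed, dissolved in isopropanol with 0.4% HCl and read at 590 nm. IC50 is the concentration giving 50% of untreated-control absorbance, taken from dose-response curves; mean of two parallel experiments.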
# MCF7 [7] = assay: Cytotoxicity against human MCF7 cells after 24 hrs by MTT assay; type: functional, cell-based; details: MCF7, 24 h; how it was run: as §2
# MDA-MB-231 = assay: Cytotoxicity against human MDA-MB-231 cells; type: functional
# Hs-578T = assay: Cytotoxicity against human Hs578T cells; type: functional
# MCF7 [8] = assay: Cytotoxicity against human MCF7 cells; type: functional
# PC-3 = assay: Cytotoxicity against human PC3 cells; type: functional
# SN12C = assay: Cytotoxicity against human SN12C cells; type: functional
# SK-OV-3 = assay: Cytotoxicity against human SKOV3 cells; type: functional
# NCI/ADR-RES = assay: Cytotoxicity against human NCI/ADR-RES cells; type: functional
# OVCAR-4 = assay: Cytotoxicity against human OVCAR4 cells; type: functional
# OVCAR-5 = assay: Cytotoxicity against human OVCAR5 cells; type: functional
# IGROV-1 = assay: Cytotoxicity against human IGROV1 cells; type: functional
# OVCAR-3 = assay: Cytotoxicity against human OVCAR3 cells; type: functional
# SK-MEL-28 = assay: Cytotoxicity against human SK-MEL-28 cells; type: functional
# U-251 = assay: Cytotoxicity against human U251 cells; type: functional
# LOX IMVI = assay: Cytotoxicity against human LOXIMVI cells; type: functional
# SF-268 = assay: Cytotoxicity against human SF268 cells; type: functional
# HCT-15 = assay: Cytotoxicity against human HCT15 cells; type: functional
# COLO 205 = assay: Cytotoxicity against human COLO205 cells; type: functional
# NCI-H460 = assay: Cytotoxicity against human NCI-H460 cells; type: functional
# NCI-H23 = assay: Cytotoxicity against human NCI-H23 cells; type: functional
# A549 = assay: Cytotoxicity against human A549 cells; type: functional
# EKVX = assay: Cytotoxicity against human EKVX cells; type: functional
# HOP-62 = assay: Cytotoxicity against human HOP62 cells; type: functional
# MOLT-4 = assay: Cytotoxicity against human MOLT4 cells; type: functional
# HL-60 = assay: Cytotoxicity against human HL60 cells; type: functional
smiles,measurement,setting,value
CC1=C([Se]CC(OC(=O)[C@@H](CO)NC(=O)OC(C)(C)C)C(=O)NCCCCCC(=O)OCc2ccccc2)C(=O)c2ccccc2C1=O (stereo partly drawn),zone of inhibition at 20 µg/disc,Saccharomyces cerevisiae [1],0 mm
same,zone of inhibition at 20 µg/disc,Saccharomyces cerevisiae [2],0 mm
same,zone of inhibition at 20 µg/disc,Saccharomyces cerevisiae [3],12 mm
same,zone of inhibition at 20 µg/disc,Saccharomyces cerevisiae [4],15 mm
same,zone of inhibition at 20 µg/disc,Saccharomyces cerevisiae [5],11 mm
same,zone of inhibition at 20 µg/disc,Saccharomyces cerevisiae [6],17 mm
same,IC50,A498,5 µM
same,IC50,MCF7 [7],5 µM
same,GI50,MDA-MB-231,1.66 µM
same,LC50,MDA-MB-231,6.03 µM
same,TGI,MDA-MB-231; read-out: pTGI (converted),3.16 µM
same,GI50,Hs-578T,2 µM
same,LC50,Hs-578T,> 100 µM
same,TGI,Hs-578T; read-out: pTGI (converted),4.68 µM
same,GI50,MCF7 [8],1.62 µM
same,LC50,MCF7 [8],7.08 µM
same,TGI,MCF7 [8]; read-out: pTGI (converted),3.39 µM
same,GI50,PC-3,1.23 µM
same,LC50,PC-3,5.37 µM
same,TGI,PC-3; read-out: pTGI (converted),2.57 µM
same,GI50,SN12C,1.95 µM
same,LC50,SN12C,6.61 µM
same,TGI,SN12C; read-out: pTGI (converted),3.63 µM
same,GI50,SK-OV-3,1.29 µM
same,LC50,SK-OV-3,5.13 µM
same,TGI,SK-OV-3; read-out: pTGI (converted),2.57 µM
same,GI50,NCI/ADR-RES,2.04 µM
same,TGI,NCI/ADR-RES; read-out: pTGI (converted),3.89 µM
same,GI50,OVCAR-4,1.55 µM
same,LC50,OVCAR-4,5.37 µM
same,TGI,OVCAR-4; read-out: pTGI (converted),2.88 µM
same,GI50,OVCAR-5,2.09 µM
same,LC50,OVCAR-5,6.31 µM
same,TGI,OVCAR-5; read-out: pTGI (converted),3.63 µM
same,GI50,IGROV-1,1.78 µM
same,LC50 (concentration killing 50% of cells),IGROV-1,6.31 µM
same,TGI,IGROV-1; read-out: pTGI (converted),3.39 µM
same,GI50,OVCAR-3,1.78 µM
same,LC50,OVCAR-3,5.62 µM
same,TGI,OVCAR-3; read-out: pTGI (converted),3.16 µM
same,GI50,SK-MEL-28,1.78 µM
same,LC50,SK-MEL-28,5.75 µM
same,TGI,SK-MEL-28; read-out: pTGI (converted),3.24 µM
same,GI50,U-251,0.933 µM
same,LC50,U-251,4.9 µM
same,TGI,U-251; read-out: pTGI (converted),2.19 µM
same,GI50,LOX IMVI,1.86 µM
same,LC50,LOX IMVI,7.41 µM
same,TGI,LOX IMVI; read-out: pTGI (converted),3.72 µM
same,GI50,SF-268,1.86 µM
same,LC50,SF-268,5.75 µM
same,TGI,SF-268; read-out: pTGI (converted),3.24 µM
same,GI50,HCT-15,1.95 µM
same,LC50,HCT-15,7.41 µM
same,TGI,HCT-15; read-out: pTGI (converted),3.8 µM
same,GI50,COLO 205,1.82 µM
same,CC50,COLO 205; read-out: pLC50 (the source's name) (converted),6.17 µM
same,TGI,COLO 205; read-out: pTGI (converted),3.31 µM
same,GI50,NCI-H460,0.457 µM
same,LC50,NCI-H460,5.37 µM
same,TGI,NCI-H460; read-out: pTGI (converted),1.62 µM
same,GI50,NCI-H23,1.82 µM
same,TGI,NCI-H23; read-out: pTGI (converted),4.07 µM
same,GI50,A549,1.38 µM
same,LC50,A549,6.92 µM
same,TGI,A549; read-out: pTGI (converted),3.09 µM
same,GI50,EKVX,1.82 µM
same,LC50,EKVX,8.32 µM
same,TGI,EKVX; read-out: pTGI (converted),3.89 µM
same,GI50,HOP-62,0.417 µM
same,LC50,HOP-62,4.79 µM
same,TGI,HOP-62; read-out: pTGI (converted),1.74 µM
same,GI50,MOLT-4,1.38 µM
same,LC50,MOLT-4,> 100 µM
same,TGI,MOLT-4; read-out: pTGI (converted),4.9 µM
same,GI50,HL-60,2.04 µM
same,LC50,HL-60,> 100 µM
same,TGI,HL-60; read-out: pTGI (converted),4.79 µM
